Here are results for eleven molecules from ChEMBL document CHEMBL1142891, “Lead discovery and optimization of T-type calcium channel blockers” (Bioorg Med Chem, 2007).

Common to all, as to assay type: cell-based
In experiment [1] the target is Voltage-dependent T-type calcium channel subunit alpha-1H (Homo sapiens) (UniProt O95180). In words: Inhibition of T type calcium channel subunit alpha-1H expressed in Xenopus oocytes at 100 uM by FDSS assay. To be noted: Oocyte.
Experiment [2] deals with T1, Voltage-dependent T-type calcium channel subunit alpha-1G (Homo sapiens, UniProt O43497). Briefly: Inhibition of T type calcium channel subunit alpha1G expressed in HEK293 cells assessed as effect on KCl-induced increase in intracellular calcium level at 10 uM by FDSS assay. The essentials:
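HEK293 cells stably co-expressing α1G and Kir2.1 were plated at 40,000 cells/well and used the next day. Loaded 60 min at room temperature with 5 µM fluo3/AM plus 0.001% Pluronic F-127 in HEPES buffer (1.8 mM CaCl2, pH 7.4). Depolarized with 70 mM KCl in buffer containing 10 mM CaCl2; the rise in intracellular Ca2+ was read by fluorescence.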
(Calcium assays in cells follow changes in intracellular calcium, usually with a dye or a luminescent sensor.)

For experiment [3], the target named is T1, Voltage-dependent T-type calcium channel subunit alpha-1G. Briefly: Inhibition of T type calcium channel subunit alpha-1G expressed in HEK293 cells assessed as effect on T-type calcium currents at 10 uM by patch clamp method.
Experiment [4] shares this target. Briefly: Inhibition of T type calcium channel subunit alpha-1G expressed in HEK293 cells assessed as effect on T-type calcium currents by patch clamp method. In a few lines:
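Whole-cell patch clamp on HEK293 cells expressing α1G. Electrodes of 3-4 MΩ held internal solution (mM): 130 KCl, 11 EGTA, 5 Mg-ATP, 10 HEPES, pH 7.4. External solution (mM): 140 NaCl, 2 CaCl2, 10 HEPES, 10 glucose, pH 7.4. Currents evoked every 15 s by a 50 ms step from -100 to -30 mV. Read-out was peak current; IC50 from dose-response fits.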
(In general: In patch-clamp work, channel activity is measured electrically.)

Voltage-dependent T-type calcium channel subunit alpha-1H (Homo sapiens), sequence (O95180 whole entry): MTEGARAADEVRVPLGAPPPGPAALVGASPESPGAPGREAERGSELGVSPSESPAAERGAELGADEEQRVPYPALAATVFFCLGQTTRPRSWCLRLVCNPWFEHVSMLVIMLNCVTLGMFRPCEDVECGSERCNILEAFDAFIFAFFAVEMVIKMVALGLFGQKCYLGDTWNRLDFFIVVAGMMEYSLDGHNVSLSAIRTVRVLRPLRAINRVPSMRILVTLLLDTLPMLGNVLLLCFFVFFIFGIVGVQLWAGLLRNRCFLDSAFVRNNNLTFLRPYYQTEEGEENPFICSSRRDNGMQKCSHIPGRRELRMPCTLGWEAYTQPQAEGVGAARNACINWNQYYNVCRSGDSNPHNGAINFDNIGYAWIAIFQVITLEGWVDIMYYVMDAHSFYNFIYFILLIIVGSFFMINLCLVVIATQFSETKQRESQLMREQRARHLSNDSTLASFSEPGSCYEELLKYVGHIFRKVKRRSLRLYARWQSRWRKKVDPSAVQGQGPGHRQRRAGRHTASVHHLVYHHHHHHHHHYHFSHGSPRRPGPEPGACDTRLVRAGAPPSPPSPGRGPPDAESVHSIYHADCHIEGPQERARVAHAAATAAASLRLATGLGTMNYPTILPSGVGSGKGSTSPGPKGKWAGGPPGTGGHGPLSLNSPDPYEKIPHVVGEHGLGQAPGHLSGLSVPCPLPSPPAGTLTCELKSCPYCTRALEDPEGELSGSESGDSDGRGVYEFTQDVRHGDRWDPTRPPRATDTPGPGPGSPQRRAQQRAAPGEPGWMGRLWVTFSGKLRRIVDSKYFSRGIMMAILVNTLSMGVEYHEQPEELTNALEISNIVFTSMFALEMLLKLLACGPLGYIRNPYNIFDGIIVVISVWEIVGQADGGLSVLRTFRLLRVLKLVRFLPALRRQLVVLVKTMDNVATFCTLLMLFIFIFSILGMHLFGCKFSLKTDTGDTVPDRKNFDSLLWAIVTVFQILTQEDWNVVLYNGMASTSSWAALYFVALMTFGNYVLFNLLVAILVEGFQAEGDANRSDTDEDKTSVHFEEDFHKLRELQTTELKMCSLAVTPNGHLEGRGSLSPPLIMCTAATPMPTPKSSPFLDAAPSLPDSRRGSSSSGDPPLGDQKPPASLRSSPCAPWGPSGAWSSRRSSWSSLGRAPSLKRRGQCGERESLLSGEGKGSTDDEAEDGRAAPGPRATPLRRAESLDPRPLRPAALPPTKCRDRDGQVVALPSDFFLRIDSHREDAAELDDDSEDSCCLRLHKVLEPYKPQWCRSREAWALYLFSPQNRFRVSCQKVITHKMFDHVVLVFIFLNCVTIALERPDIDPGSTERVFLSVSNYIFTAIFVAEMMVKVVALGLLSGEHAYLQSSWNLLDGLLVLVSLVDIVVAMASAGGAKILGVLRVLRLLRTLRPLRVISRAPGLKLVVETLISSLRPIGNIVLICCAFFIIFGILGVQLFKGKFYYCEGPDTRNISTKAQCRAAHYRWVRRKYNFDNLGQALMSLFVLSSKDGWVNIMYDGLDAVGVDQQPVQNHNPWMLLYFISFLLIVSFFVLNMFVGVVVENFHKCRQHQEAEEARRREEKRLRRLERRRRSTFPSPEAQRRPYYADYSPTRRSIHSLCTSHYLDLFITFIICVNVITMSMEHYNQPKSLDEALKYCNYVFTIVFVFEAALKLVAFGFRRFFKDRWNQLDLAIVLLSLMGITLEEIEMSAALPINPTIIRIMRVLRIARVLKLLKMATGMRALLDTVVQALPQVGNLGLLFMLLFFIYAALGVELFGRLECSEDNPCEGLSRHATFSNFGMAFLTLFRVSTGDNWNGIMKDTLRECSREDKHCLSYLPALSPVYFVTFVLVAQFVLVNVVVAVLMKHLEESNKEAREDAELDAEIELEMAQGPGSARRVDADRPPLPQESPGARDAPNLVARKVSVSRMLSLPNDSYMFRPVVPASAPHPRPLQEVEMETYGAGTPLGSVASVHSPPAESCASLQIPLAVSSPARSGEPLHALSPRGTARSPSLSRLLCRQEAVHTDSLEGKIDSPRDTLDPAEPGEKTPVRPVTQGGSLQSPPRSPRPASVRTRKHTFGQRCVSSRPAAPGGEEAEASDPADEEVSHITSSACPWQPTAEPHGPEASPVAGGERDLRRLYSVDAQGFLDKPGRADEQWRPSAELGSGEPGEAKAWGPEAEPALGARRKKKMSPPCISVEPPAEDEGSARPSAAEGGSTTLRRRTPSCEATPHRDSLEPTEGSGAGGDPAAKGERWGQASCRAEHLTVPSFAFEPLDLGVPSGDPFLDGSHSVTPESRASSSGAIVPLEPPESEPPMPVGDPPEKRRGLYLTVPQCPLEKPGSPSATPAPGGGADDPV
T1 sequence (O43497 whole entry): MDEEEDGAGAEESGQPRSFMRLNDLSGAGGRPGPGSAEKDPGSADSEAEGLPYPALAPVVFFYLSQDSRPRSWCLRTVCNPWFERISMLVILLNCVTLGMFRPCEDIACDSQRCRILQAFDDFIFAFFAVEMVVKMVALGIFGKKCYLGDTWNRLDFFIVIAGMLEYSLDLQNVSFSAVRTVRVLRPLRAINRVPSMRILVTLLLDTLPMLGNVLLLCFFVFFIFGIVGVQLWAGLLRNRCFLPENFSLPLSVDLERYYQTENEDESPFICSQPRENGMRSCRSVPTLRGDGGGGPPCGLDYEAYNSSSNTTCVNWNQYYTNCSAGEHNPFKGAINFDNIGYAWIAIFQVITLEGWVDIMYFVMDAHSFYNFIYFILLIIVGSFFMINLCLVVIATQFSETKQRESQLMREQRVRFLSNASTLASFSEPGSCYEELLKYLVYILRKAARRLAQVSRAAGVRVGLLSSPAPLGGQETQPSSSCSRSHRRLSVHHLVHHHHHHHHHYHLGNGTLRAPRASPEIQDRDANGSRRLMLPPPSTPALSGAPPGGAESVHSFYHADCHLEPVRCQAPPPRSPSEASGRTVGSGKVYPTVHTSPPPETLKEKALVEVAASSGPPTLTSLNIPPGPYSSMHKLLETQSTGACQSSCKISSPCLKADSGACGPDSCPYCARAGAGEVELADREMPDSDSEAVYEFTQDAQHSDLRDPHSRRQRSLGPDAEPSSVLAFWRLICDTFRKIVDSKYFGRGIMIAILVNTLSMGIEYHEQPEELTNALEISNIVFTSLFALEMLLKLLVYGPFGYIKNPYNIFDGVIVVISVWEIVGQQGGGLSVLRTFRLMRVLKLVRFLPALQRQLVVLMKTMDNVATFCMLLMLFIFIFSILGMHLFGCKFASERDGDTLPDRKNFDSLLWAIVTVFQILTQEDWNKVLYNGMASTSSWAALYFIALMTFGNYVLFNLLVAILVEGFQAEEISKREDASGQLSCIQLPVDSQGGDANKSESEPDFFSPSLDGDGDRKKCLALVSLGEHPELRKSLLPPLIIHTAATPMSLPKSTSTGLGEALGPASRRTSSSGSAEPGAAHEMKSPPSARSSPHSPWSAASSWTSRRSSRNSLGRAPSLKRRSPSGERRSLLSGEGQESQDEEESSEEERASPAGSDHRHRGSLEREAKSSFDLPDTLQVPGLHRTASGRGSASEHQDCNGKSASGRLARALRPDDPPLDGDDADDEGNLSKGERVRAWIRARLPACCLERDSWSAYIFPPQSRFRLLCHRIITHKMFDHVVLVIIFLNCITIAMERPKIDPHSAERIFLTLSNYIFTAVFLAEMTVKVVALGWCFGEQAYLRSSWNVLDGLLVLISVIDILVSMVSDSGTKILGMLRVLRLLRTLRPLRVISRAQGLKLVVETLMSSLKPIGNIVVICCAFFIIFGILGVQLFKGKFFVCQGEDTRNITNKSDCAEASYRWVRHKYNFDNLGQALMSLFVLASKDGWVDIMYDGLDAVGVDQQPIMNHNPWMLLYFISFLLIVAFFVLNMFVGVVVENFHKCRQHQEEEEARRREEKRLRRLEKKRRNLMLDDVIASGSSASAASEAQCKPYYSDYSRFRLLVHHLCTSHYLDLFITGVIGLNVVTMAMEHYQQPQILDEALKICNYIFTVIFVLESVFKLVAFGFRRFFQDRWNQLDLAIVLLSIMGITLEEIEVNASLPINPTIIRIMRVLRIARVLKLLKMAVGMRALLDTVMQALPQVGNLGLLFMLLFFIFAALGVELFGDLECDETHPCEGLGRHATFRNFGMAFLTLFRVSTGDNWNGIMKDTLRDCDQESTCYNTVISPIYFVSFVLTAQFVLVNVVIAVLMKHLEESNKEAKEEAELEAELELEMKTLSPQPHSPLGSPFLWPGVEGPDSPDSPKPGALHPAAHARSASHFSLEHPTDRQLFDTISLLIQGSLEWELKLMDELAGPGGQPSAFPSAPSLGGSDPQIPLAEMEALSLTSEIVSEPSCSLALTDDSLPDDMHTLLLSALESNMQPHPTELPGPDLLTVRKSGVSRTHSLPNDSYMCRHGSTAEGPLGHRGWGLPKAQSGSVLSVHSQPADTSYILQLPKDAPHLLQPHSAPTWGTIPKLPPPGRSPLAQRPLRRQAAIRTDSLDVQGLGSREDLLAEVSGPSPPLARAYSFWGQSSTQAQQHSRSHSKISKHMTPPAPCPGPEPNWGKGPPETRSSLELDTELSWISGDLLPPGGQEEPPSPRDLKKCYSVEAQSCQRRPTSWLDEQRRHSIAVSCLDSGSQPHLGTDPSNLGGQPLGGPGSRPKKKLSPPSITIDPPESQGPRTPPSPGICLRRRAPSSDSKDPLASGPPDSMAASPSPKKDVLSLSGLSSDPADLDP

With `CCN1CCN(CCCCC(=O)N2CCN(CC(=O)Nc3cccc(C(F)(F)F)c3)CC2)CC1`, in experiment [1], the inhibition – broadly, the change of the read-out against control, counted positive when it falls – came out at 23.6%.

As for `O=C(CN1CCN(C(=O)CCCCN2CCN(c3ccccc3)CC2)CC1)Nc1cccc(C(F)(F)F)c1`, the inhibition in experiment [1] amounted to 53%.

Turning to `CN1CCN(CCCCC(=O)N2CCN(CC(=O)Nc3cccc(Cl)c3)CC2)CC1`, the inhibition in experiment [1] was < 1%.

`CCN1CCN(CCCCC(=O)N2CCN(CC(=O)Nc3cccc(Cl)c3)CC2)CC1`: the inhibition in experiment [1] came to 71.6%.

Take `CN1CCN(CCCCC(=O)N2CCN(CC(=O)Nc3cccc(C(F)(F)F)c3)CC2)CC1`: in experiment [1], the inhibition is < 1%.

Turning to `O=C(CCCN1CCN(c2ccccc2)CC1)Nc1ccc(Cl)cc1`, the results for the inhibition in experiment [2] and in experiment [3] were 30.4% and 75.1%, respectively. In addition, the IC50 (as a rule, the concentration at which inhibition is half-maximal) in experiment [4] turned out to be 4.47 µM.

For `O=C(CCCN1CCN(c2ccccc2F)CC1)Nc1ccc(Cl)cc1`, the inhibition was 36.1% in experiment [2] and 79.2% in experiment [3]. For the same molecule, in experiment [4], the IC50 worked out at 3.63 µM.

Take `O=C(CN1CCN(C(=O)CCCCN2CCN(c3ccccc3)CC2)CC1)Nc1cccc(Cl)c1`: the inhibition in experiment [1] is 75.3%.

For `COc1cccc(N2CCN(CCCC(=O)Nc3ccc(Cl)cc3Cl)CC2)c1`, the inhibition in experiment [2] was 44.2%; in experiment [3], 80.3%. The half-inhibitory concentration (IC50) in experiment [4] was 3.81 µM.

`O=C(CCCN1CCN(c2ccccc2Cl)CC1)Nc1ccc(Cl)cc1`: the inhibition in experiment [2] was 37.3%; in experiment [3], 60.5%. Moreover, in experiment [4], the IC50 was determined as 6.01 µM.

Consider `O=C(CCCCN1CCN(Cc2ccc(Cl)c(Cl)c2)CC1)Nc1ccccc1Cl`, for which the inhibition in experiment [2] is 55.9%; in experiment [3], 91%. Further, in experiment [4], the IC50 stood at 1.01 µM.
